We go through 13 compounds from ChEMBL document CHEMBL1154870, “Synthesis of tropolone derivatives and evaluation of their in vitro neuroprotective activity” (Eur J Med Chem, 2010).

pEC50: −log10 of the molar value. Where only a bound is given, the exact number is not on record here.

Assay [1] has as its system HT-22. Put plainly: Neuroprotective activity against glutamate-mediated oxidative stress-induced cell death in mouse HT22 cells assessed as survival after 24 hrs by MTT assay. The class given is functional, cell-based. An outline of the steps:
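HT22 cells seeded at 4000/well in DMEM-Hepes-GlutaMAX with 10% FBS. After 24 h, 5 mM glutamate was added with or without test compound in fresh medium for 24 h. Viability was read by MTT formazan (OD 550 minus 670 nm), with DMSO vehicle controls. EC50 was the concentration keeping glutamate-exposed viability at 50% of unexposed cells. Mean ± SEM, ≥3 independent experiments.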

The test system of assay [2] is HT-22. The assay is described as follows: Ratio of beta-thujaplicin EC50 to drug EC50 for mouse HT22 cells.
The subject of assay [3] is HT-22. The assay is described as follows: Neuroprotective activity against glutamate-mediated oxidative stress-induced cell death in mouse HT22 cells assessed as survival at 10 uM after 24 hrs by MTT assay. It counts as functional. Put shortly: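 HT22 mouse hippocampal cells seeded at 4000/well in DMEM-Hepes-GlutaMAX with 10% FBS; after 24 h, challenged with 5 mM glutamate plus test compound in fresh medium for 24 h. MTT formazan read as dOD 550–670 nm. % neuroprotection = (CD_vehicle − CD_compound)/CD_vehicle; efficacy classed full/partial/weak as 67–100, 34–66, ≤33%. Mean of ≥3 independent experiments.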

Take `O=c1c(O)ccccc1CN1CCOCC1`: the pEC50 in the assay with HT-22 [1] (Mus musculus, HT-22, 24 h) was less than 5.00. Moreover, the “Ratio EC50” value with HT-22 [2] was less than 0.5.

On to `CC(C)c1ccc(CN2CCN(c3ccc([N+](=O)[O-])cc3)CC2)c(=O)c(O)c1`, for which the Efficacy in the assay with HT-22 [3] is 91%. In addition, the pEC50 with HT-22 [1] (Mus musculus, HT-22, 24 h) was 5.77. Further, the “Ratio EC50” value in the assay with HT-22 [2] is listed as 2.8.

Turning to `Cc1c(C)c2c(c(C)c1O)CCC(C)(C(=O)NCCN1CCN(Cc3ccc(C(C)C)cc(O)c3=O)CC1)O2` (configuration not stated), in the assay with HT-22 [3], the Efficacy was determined as 89%. Besides, the pEC50 in the assay on HT-22 [1] (Mus musculus, HT-22, 24 h) is 7.05. Besides, the “Ratio EC50” value in the assay on HT-22 [2] is 53.

For the compound `Cc1c(C)c2c(c(C)c1O)CCC(C)(C(=O)N1CCN(Cc3ccc(C(C)C)cc(O)c3=O)CC1)O2` (configuration not stated), the Efficacy with HT-22 [3] is 62%. The pEC50 in the assay on HT-22 [1] (Mus musculus, HT-22, 24 h) was 7.10. The “Ratio EC50” value in the assay with HT-22 [2] is 60.

Regarding `CCOC(=O)N1CCN(Cc2ccc(C(C)C)cc(O)c2=O)CC1`, in the assay on HT-22 [3], the Efficacy is reported as 88%. Also, the pEC50 with HT-22 [1] (Mus musculus, HT-22, 24 h) is 5.85. Besides, in the assay with HT-22 [2], the “Ratio EC50” value is reported as 3.4.

For the compound `CC(C)c1ccc(CN2CCN(Cc3ccc(C(C)C)cc(O)c3=O)CC2)c(=O)c(O)c1`, in the assay on HT-22 [1] (Mus musculus, HT-22, 24 h), the pEC50 is 6.04.

On to `COc1cc(C(C)C)ccc(COc2ccccn2)c1=O`, for which, in the assay with HT-22 [1] (Mus musculus, HT-22, 24 h), the pEC50 was less than 5.00. In the assay with HT-22 [2], the “Ratio EC50” value was less than 0.5.

`COc1cc(C(C)C)ccc(Cn2cc(Cc3ccccc3)nn2)c1=O`: the Efficacy with HT-22 [3] is recorded as 30%. In addition, the pEC50 with HT-22 [1] (Mus musculus, HT-22, 24 h) was less than 5.00. Moreover, the “Ratio EC50” value with HT-22 [2] is less than 0.5.

Turning to `CC(C)c1ccc(CN2CCOCC2)c(=O)c(O)c1`, the Efficacy with HT-22 [3] came to 87%. Further, the pEC50 with HT-22 [1] (Mus musculus, HT-22, 24 h) was 5.59. Besides, the “Ratio EC50” value with HT-22 [2] is recorded as 1.9.

On to `CC(C)c1ccc(CN2CCN(Cc3ccc([N+](=O)[O-])cc3)CC2)c(=O)c(O)c1`, for which, in the assay with HT-22 [3], the Efficacy was 100%. In the assay with HT-22 [1] (Mus musculus, HT-22, 24 h), the pEC50 is 6.02. In addition, in the assay on HT-22 [2], the “Ratio EC50” value was found to be 5.

In the case of `O=c1cccccc1O` [TROPOLONE], the pEC50 in the assay with HT-22 [1] (Mus musculus, HT-22, 24 h) is less than 5.00. Moreover, in the assay on HT-22 [2], the “Ratio EC50” value is less than 0.5.

With `CC(C)c1cccc(=O)c(O)c1` [HINOKITIOL], the Efficacy in the assay with HT-22 [3] is on record as 62%. Further, the pEC50 with HT-22 [1] (Mus musculus, HT-22, 24 h) was 5.32. For the same compound, the “Ratio EC50” value in the assay with HT-22 [2] was found to be 1.

VITAMIN E: the pEC50 in the assay on HT-22 [1] (ht-22) is 6.70.

In general, pEC50 refers to the EC50 on a negative log10 scale, so that one unit is a factor of ten.
